This is an account of results in ChEMBL document CHEMBL1148648, “Novel 1,3-disubstituted 8-(1-benzyl-1H-pyrazol-4-yl) xanthines: high affinity and selective A2B adenosine receptor antagonists” (J Med Chem, 2006).

In test [1] the target is Adenosine receptors; A1 & A2b (Homo sapiens) (UniProt P30542+P29275). The test is described as follows: Selectivity for human adenosine A2b receptor over adenosine A1 receptor. In kind it is protein assay.
The next test has as its target T1, Adenosine receptor A1 (Homo sapiens, UniProt P30542).
T1 sequence (P30542 whole entry): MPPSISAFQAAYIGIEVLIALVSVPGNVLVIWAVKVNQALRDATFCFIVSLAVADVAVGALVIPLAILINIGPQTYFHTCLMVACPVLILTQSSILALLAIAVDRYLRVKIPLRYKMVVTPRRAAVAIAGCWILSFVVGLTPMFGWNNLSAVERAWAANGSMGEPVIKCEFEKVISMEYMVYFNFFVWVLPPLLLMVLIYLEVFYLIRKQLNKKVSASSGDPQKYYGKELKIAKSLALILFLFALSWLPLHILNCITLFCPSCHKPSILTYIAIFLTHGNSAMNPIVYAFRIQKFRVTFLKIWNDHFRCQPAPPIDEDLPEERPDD
Kind of test: Displacement of [3H]CPX from human adenosine A1 receptor expressed in CHO cells. (Displacement assays read how much labelled ligand stays bound in the presence of the test substance.)

The next test has as its target T2, Adenosine receptor A3 (Homo sapiens, UniProt P0DMS8).
T2 sequence (P0DMS8 whole entry): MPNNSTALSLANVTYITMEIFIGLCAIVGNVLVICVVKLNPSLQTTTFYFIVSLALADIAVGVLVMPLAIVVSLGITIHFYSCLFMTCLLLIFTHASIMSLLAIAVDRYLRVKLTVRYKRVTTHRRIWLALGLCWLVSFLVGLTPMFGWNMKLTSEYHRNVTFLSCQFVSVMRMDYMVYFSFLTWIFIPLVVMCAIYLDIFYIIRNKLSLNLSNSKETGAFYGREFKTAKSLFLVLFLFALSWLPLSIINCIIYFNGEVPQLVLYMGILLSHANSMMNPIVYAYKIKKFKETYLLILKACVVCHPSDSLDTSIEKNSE
The test is described as follows: Displacement of [125I]AB-MECA from human adenosine A3 receptor expressed in CHO cells. In kind it is cell-based. A digest of the protocol:
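Membranes from CHO cells stably expressing human A3 receptor, prepared like the A2B membranes. Incubated 90 min at 25 °C with gentle agitation, then filtered and washed 4× in ice-cold TM buffer. Nonspecific binding was defined with 1 µM IB-MECA.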

For test [2], the target named is Adenosine receptors; A2b & A3 (Homo sapiens) (UniProt P29275+P0DMS8). The test is described as follows: Selectivity for human adenosine A2b receptor over adenosine A3 receptor. The test is classed as protein assay.
For test [3], the target named is Adenosine A2 receptor (Homo sapiens) (UniProt P29275+P29274). Kind of test: Selectivity for human adenosine A2b receptor over adenosine A2a receptor. In kind it is protein assay.
The target in the next test is Adenosine receptor A2a (Homo sapiens, UniProt P29274). The test is described as follows: Displacement of [3H]ZM-241385 from human adenosine A2a receptor expressed in HEK cells. The test is classed as cell-based, HEK293.
Adenosine receptor A2a, sequence (P29274 whole entry): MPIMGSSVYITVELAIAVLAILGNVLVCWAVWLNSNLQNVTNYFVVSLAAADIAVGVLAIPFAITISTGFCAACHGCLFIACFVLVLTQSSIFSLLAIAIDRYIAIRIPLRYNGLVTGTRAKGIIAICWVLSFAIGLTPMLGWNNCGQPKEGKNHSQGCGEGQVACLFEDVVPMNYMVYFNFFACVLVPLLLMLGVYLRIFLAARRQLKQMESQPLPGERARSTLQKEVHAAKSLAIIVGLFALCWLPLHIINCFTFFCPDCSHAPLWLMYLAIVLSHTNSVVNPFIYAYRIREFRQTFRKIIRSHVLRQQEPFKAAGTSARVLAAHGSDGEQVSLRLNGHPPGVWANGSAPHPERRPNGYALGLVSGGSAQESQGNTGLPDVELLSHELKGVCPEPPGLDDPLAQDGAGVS
The next test has as its target T3, Adenosine receptor A2b (Homo sapiens, UniProt P29275).
T3 sequence (P29275 whole entry): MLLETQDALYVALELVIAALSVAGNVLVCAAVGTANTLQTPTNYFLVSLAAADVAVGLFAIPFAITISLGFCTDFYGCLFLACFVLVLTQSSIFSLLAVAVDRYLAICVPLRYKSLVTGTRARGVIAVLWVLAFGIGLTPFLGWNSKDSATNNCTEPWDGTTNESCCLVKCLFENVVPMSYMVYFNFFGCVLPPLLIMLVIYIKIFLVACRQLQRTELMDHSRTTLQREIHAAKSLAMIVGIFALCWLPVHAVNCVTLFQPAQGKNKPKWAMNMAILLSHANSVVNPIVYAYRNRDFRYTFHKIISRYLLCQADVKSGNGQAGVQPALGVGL
Kind of test: Displacement of [3H]ZM241385 from human adenosine A2b receptor expressed in HEK cells. The test is classed as cell-based, HEK293.

SMILES strings stand for the structures.

Consider `Cn1c(=O)c2nc(-c3cnn(Cc4cccc(C(F)(F)F)c4)c3)[nH]c2n(C)c1=O`, for which the Ratio Ki in test [1] was found to be 990; in test [2], 1000; in test [3] it was 690. For the same compound, the Ki (in general, a dissociation constant, usually derived from enzyme kinetics or from competition with a known ligand) at Adenosine receptor A1 was determined as 990 nM; on Adenosine receptor A3 it was 1000 nM; at Adenosine receptor A2a, 690 nM; on Adenosine receptor A2b, 1 nM.

Turning to `CCn1c(=O)c2nc(-c3cnn(Cc4cccc(C(F)(F)F)c4)c3)[nH]c2n(CC)c1=O`, the Ratio Ki in test [1] amounted to 44; in test [3], 34. Moreover, the Ki at Adenosine receptor A1 was 570 nM; on Adenosine receptor A2a, 450 nM; on Adenosine receptor A2b, 13 nM.

`CCCn1c(=O)c2[nH]c(-c3cn[nH]c3)nc2n(CCC)c1=O`: the Ki on Adenosine receptor A1 is 20 nM; at Adenosine receptor A3, 23 nM; at Adenosine receptor A2a, 230 nM; at Adenosine receptor A2b, 9 nM.

As for `Cn1c(=O)c2nc(-c3cnn(Cc4ccccc4)c3)[nH]c2n(C)c1=O`, the Ratio Ki amounted to 2 in test [1] and 1 in test [3]. In addition, the Ki on Adenosine receptor A1 was above 6000 nM; at Adenosine receptor A2a, 3500 nM; at Adenosine receptor A2b, 2300 nM.

Consider `CCCn1c(=O)c2[nH]c(-c3cc(NC(=O)Cc4ccc(OC)c(OC)c4)nn3C)nc2n(CCC)c1=O`, for which the Ki on Adenosine receptor A1, on Adenosine receptor A3 and at Adenosine receptor A2a was above 1000 nM throughout.

On to `CCCn1c(=O)c2nc(-c3cnn(Cc4cccc(Cl)c4)c3)[nH]c2n(CCC)c1=O`, for which the Ratio Ki in test [1] is 2; in test [3] it was 4. The figures for the Ki on Adenosine receptor A1, at Adenosine receptor A2a and on Adenosine receptor A2b were 31 nM, 79 nM and 18 nM, respectively.

In the case of `CCCn1c(=O)c2[nH]c(-c3cnn(Cc4ccccc4)c3)nc2n(CCC)c1=O`, the Ratio Ki in test [1] came out at 7; in test [2], 15; in test [3] it was 26. Also, the Ki on Adenosine receptor A1 turned out to be 76 nM; on Adenosine receptor A3 it was 170 nM; on Adenosine receptor A2a, 290 nM; at Adenosine receptor A2b, 11 nM.

`CCCn1c(=O)c2nc(-c3cnn(Cc4ccc(Cl)cc4)c3)[nH]c2n(CCC)c1=O`: the Ratio Ki is 0.5 in test [1] and 4 in test [3]. Further, the Ki on Adenosine receptor A1 turned out to be 7 nM; on Adenosine receptor A2a it was 88 nM; at Adenosine receptor A2b, 18 nM.

With `CCCn1c(=O)c2nc(-c3cnn(CCCc4ccccc4)c3)[nH]c2n(CCC)c1=O`, the Ratio Ki in test [1] is 0.7; in test [3] it was 2. Further, the figures for the Ki at Adenosine receptor A1, at Adenosine receptor A2a and on Adenosine receptor A2b were 77 nM, 220 nM and 100 nM, respectively.

Consider `CCCn1c(=O)c2nc(-c3cnn(Cc4cc(C(F)(F)F)ccc4Cl)c3)[nH]c2n(CCC)c1=O`, for which the figures for the Ratio Ki in test [1], in test [2] and in test [3] were 54, 129 and 63, respectively. For the same compound, the Ki on Adenosine receptor A1 came out at 1200 nM; at Adenosine receptor A3 it was 2800 nM; on Adenosine receptor A2a, 1400 nM; on Adenosine receptor A2b it was 22 nM.

On to `CCCn1c(=O)c2nc(-c3cn[nH]c3)[nH]c2n(CCC)c1=O`, for which the Ratio Ki in test [1] was 2; in test [2], 2; in test [3], 23.

For `CCCn1c(=O)c2nc(-c3cnn(Cc4ccc(F)c(F)c4)c3)[nH]c2n(CCC)c1=O`, the Ratio Ki in test [1] is 7; in test [3], 8. In addition, the Ki came out at 170 nM at Adenosine receptor A1, 280 nM on Adenosine receptor A2a and 35 nM at Adenosine receptor A2b.

For the compound `CCCn1c(=O)c2[nH]c(-c3cnn(Cc4cccc(C(F)(F)F)c4)c3)nc2n(CCC)c1=O`, the Ratio Ki in test [1] was 12; in test [2] it was 10; in test [3], 27. Also, the Ki on Adenosine receptor A1 turned out to be 170 nM; at Adenosine receptor A3, 150 nM; at Adenosine receptor A2a, 400 nM; on Adenosine receptor A2b, 14 nM.

As for `CCCn1c(=O)c2[nH]c(-c3cnn(Cc4cccc(F)c4)c3)nc2n(CCC)c1=O`, the results for the Ratio Ki in test [1], in test [2] and in test [3] were 13, 4 and 18, respectively. For the same compound, the Ki on Adenosine receptor A1 turned out to be 170 nM; at Adenosine receptor A3, 56 nM; at Adenosine receptor A2a, 230 nM; at Adenosine receptor A2b it was 14 nM.

Consider `CCCn1c(=O)c2nc(-c3cnn(Cc4cccc(Cl)c4F)c3)[nH]c2n(CCC)c1=O`, for which the Ratio Ki was 9 in test [1] and 13 in test [3]. In addition, the figures for the Ki at Adenosine receptor A1, on Adenosine receptor A2a and on Adenosine receptor A2b were 530 nM, 870 nM and 58 nM, respectively.

On to `CCCn1c(=O)c2nc(-c3cnn(Cc4ccc(C(F)(F)F)cc4)c3)[nH]c2n(CCC)c1=O`, for which the results for the Ratio Ki in test [1] and in test [3] were 2 and 7, respectively. For the same compound, the results for the Ki on Adenosine receptor A1, at Adenosine receptor A2a and on Adenosine receptor A2b were 41 nM, 150 nM and 20 nM, respectively.

As to `Cn1c(=O)c2[nH]c(-c3cnn(Cc4cccc(F)c4)c3)nc2n(C)c1=O`, the results for the Ratio Ki in test [1] and in test [3] were 17 and 7, respectively. Moreover, the Ki stood at 460 nM on Adenosine receptor A1, 200 nM at Adenosine receptor A2a and 27 nM on Adenosine receptor A2b.

As for `CCCn1c(=O)c2nc(-c3cnn(Cc4cccc(OC)c4)c3)[nH]c2n(CCC)c1=O`, the Ratio Ki in test [1] stood at 1; in test [3], 2. For the same compound, the Ki at Adenosine receptor A1 stood at 34 nM; on Adenosine receptor A2a, 70 nM; at Adenosine receptor A2b it was 34 nM.

Consider `CCn1c(=O)c2nc(-c3cnn(Cc4cccc(F)c4)c3)[nH]c2n(CC)c1=O`, for which the Ratio Ki in test [1] was 76; in test [3] it was 58. For the same compound, the Ki worked out at 380 nM on Adenosine receptor A1, 290 nM at Adenosine receptor A2a and 5 nM on Adenosine receptor A2b.
